Screens deposited in PubChem BioAssay by several laboratories.
INS promoter inh – TRM-6 insulin promoter activity inhibition | AID 1273 | TRM-6 cells (human fetal islet line), insulin promoter-eGFP reporter, imaging; reporter expression induced with tamoxifen | inhibition, % at 2 µM | 0.9% of 130,000 active;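 active means inhibition above the mean plus 3 SD, with well images judged a real hit on visual review, cut at about 60% in these data, passing the limit was not always enough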
Yeast lifespan up – yeast lifespan extension; inhibition of the nicotinamide effect, % at 10 µM; S. cerevisiae growth with nicotinamide, OD615; deaD strain in restrictive glucose medium; 0.68% of 130,000 active;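 active means inhibition above a set limit, placed 3 SD over the median of all compounds, cut at about 26% in these data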;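 further: 0% = nicotinamide-treated wells and 100% = cells grown without nicotinamide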
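Measured by: optical density (absorbance) at 615 nm; System: modified budding yeast, DeaD strain; Medium: restrictive CSMM-D dextrose medium; Timing: 4 h preincubation then 48 h treatment at 30 °C.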
Yeast growth inh – yeast BB579 growth reduction in restrictive medium. inhibition, % at 10 µM. S. cerevisiae BB579 growth, OD615, 48 h. 0.51% of 140,000 active;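 active means inhibition above a set limit, 3 SD over the mean compound inhibition, cut at about 44% in these data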
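test system = yeast BB579 (DeaD) | buffer or medium = restrictive CSMM-D medium | doses = single compound dose of 10 µM, 0.25% DMSO final | times = 4 h preincubation and 48 h exposure at 30 °C | technique = culture absorbance at 615 nm | benchmarks = amphotericin B 10 µg/mL, positive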
HMGR II inh – blocks class II HMG-CoA reductase of Enterococcus faecalis; inhibition, % at 10 µM; AID 1066; 0.41% of 190,000 active; purified E. faecalis HMGR, NADPH absorbance 340 nm kinetic;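 active means inhibition above a set limit, the median over all tested compounds plus 3 SD, cut at about 9.5% in these data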;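 further: enzyme runs in reverse so mevalonate oxidation gives rising NADPH absorbance; 0% = complete reaction with DMSO and 100% = background rate lacking mevalonate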
RAM inhibit – inhibitors of the yeast RAM network; S. cerevisiae dse1pr::URA3 reporter, 5-FOA growth OD615, 2 d; analog-sensitive cbk1-as2 kinase mutant strain; inhibition, % at 50 µM; 1.8% of 190,000 active;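 active means inhibition above a set limit, 3 SD over mean compound inhibition, cut at about 8.4% in these data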;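 further: 0% = DMSO-only wells with no growth and 100% = 10 µM 1-NA-PP1 full growth; inhibition rescues growth on 5-FOA so higher OD means more RAM inhibition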
RAM efflux-def – RAM network inhibition, efflux-deficient strain. shares compounds with RAM inhibit. S. cerevisiae efflux-deficient reporter strain, 5-FOA growth OD615, 2 days. max inhibition, %. 1,200 tested, under 10 active. AID 1305; call rule not given here;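 further: plate controls were vehicle for no effect and reference inhibitor for full effect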
Numbers without * were called inactive; . = not tested or not shown. An excerpt weighted towards active compounds, which were near 3.7% of everything screened.

SMILES	INS promoter inh	Yeast lifespan up	Yeast growth inh	HMGR II inh	RAM inhibit	RAM efflux-def
COc1ccccc1OC(=O)CCN1c2ccccc2Sc2ccccc21	55	1	-23	-2	14*	6
Cc1noc(N)c1C1(O)C(=O)Nc2c(Cl)cc(Cl)cc21 (stereo not given)	-82	.	.	-3	0	.
O=C(COC(=O)[C@H](Cc1ccccc1)NC(=O)c1ccco1)NCc1ccccc1	.	-7	-40	-3	1	.
C/C(N)=C(/C#N)C(=O)CSc1nc2ccccc2c(=O)n1-c1ccc(C)c(Cl)c1	20	0	-47	1	12*	3
CCOc1ccc(S(=O)(=O)Nc2nc3ccccc3nc2Nc2ccc(N3CCOCC3)cc2)cc1	.	1	-25	-6	8	.
COc1ccc(C(=O)/C=C/c2ccc(OC)c(Cn3nnc4ccccc43)c2)cc1	8	1	-15	-2	8	.
CN(c1ccc(C(=O)NCCSCc2c(F)cccc2Cl)cc1)S(C)(=O)=O	.	.	.	1	7	.
Cc1cc(C(=O)CSc2ccc(Cl)cc2)cc(C)c1OC(=S)N(C)C	9	-4	-26	-9	12*	5
CCCCCOc1ccc(CSc2ncn[nH]2)cc1	62	.	-26	2	24*	1
CCCn1c(=O)c(C(=O)NCC2CCCO2)c(O)c2ccccc21 (stereo not given)	.	.	.	-1	2	.
C=CCNC(=O)c1ccc2c(c1)nnn2C	.	-10	-23	2	14*	2
CCOCCCNC(=S)N1CCCN(c2nc3cc(C)c(C)cc3cc2C#N)CC1	.	.	.	-2	17*	2
O=C(COC(=O)c1ccccc1Nc1ccc(SC(F)F)cc1)NC1CC1	-30	-1	-2	-8	12*	2
O=C(CSc1ccc(Cl)cc1Cl)N1CCC(c2nc3ccccc3s2)CC1	-34	-12	-53	-5	13*	2
CC(/C=N/N1C(=O)CSC1=S)=C\c1ccccc1	-57	.	.	-2	-1	.
Cc1ccc2c(c1)CCCN2C(=O)c1cc2ccccc2oc1=O	27	-12	-13	-4	1	.
O=C(CCCSc1ccccc1)Nc1nc(-c2ccco2)c(-c2ccco2)s1	76*	7	-46	-1	13*	3
COc1cccc(-c2cc(C(F)(F)F)nc(N3CCN(c4ccccc4)CC3)n2)c1	7	0	-34	-2	16*	3
CCCCCCCCNC(=O)CC(NS(=O)(=O)c1ccc(NC(C)=O)cc1)C(C)C (stereo not given)	-78	7	-44	6	13*	2
O=S(=O)(NCCSCc1ccc(Cl)cc1Cl)c1ccc2c(c1)OCCO2	-33	1	-43	-3	12*	3
COc1cc(/C=N/NC(=S)NCCN2CCOCC2)ccc1O	13	-3	-29	-3	1	.
CC1(C)C(C=C(Cl)Cl)C1C(=O)Nc1ccc([N+](=O)[O-])cc1 (stereo not given)	12	-4	54*	3	11*	2
CCOC(=O)C(C)Sc1cc(CS(=O)(=O)c2ccccc2)nc(-c2ccccc2)n1 (stereo not given)	-20	31	-24	-5	12*	3
CSc1nc(C)c(C(=O)C[n+]2ccc(C)cc2)cc1C#N	.	.	.	-9	1	.
O=C(O)CCCCCn1c(SCc2cc(=O)n3cc(Cl)ccc3n2)nc2ccsc2c1=O	43	-1	-42	3	4	.
SMILES	INS promoter inh	Yeast lifespan up	Yeast growth inh	HMGR II inh	RAM inhibit	RAM efflux-def
C=CCn1c(SCc2cc(=O)n3ccsc3n2)nc2ccccc2c1=O	.	.	.	1	14*	9
CN(C)c1nc(N)nc(CSc2nc3c(c(=O)n(C)c(=O)n3C)n2Cc2ccccc2F)n1	21	.	.	-10	1	.
Nc1nn2c(-c3ccccc3)cc(=O)[nH]c2c1N=Nc1ccc(Br)cc1	.	.	.	-1	14*	2
COc1ccc(C(=O)/C=C/c2ccc(N3CCCCC3)c([N+](=O)[O-])c2)c(OC)c1	.	4	-42	-15	17*	4
Cc1ccc(-c2noc(CCC(=O)N3CCN(c4cccc(C(F)(F)F)c4)CC3)n2)cc1	-19	-7	-48	-1	12*	1
Cc1cc(/C=C(/C#N)c2cccc(Cl)c2)c(C)n1C	-23	-10	-57	-4	17*	4
N#C/C(=C\c1ccc(-c2cccc([N+](=O)[O-])c2)o1)c1nnc(N2CCOCC2)n1-c1ccccc1	-30	.	.	-1	0	.
CCOC(=O)c1c(NC(=O)c2ccccc2Cl)sc2c1CCc1ccccc1-2	7	-4	-45	2	7	.
CCC(=O)NC(=S)Nc1ccc(NC(=S)NC(=O)c2ccccc2)cc1	29	.	.	6	13*	4
CCN(CC)S(=O)(=O)c1ccc(NC(=O)COC(=O)c2ccc(Br)o2)cc1	50	10	-50	-8	47*	2
O=C(COC(=O)CNS(=O)(=O)c1ccc2ccccc2c1)Nc1ccccc1Sc1ccccc1	10	0	-31	-1	23*	4
Cc1cccc(C)c1N/C=C/c1onc(C)c1[N+](=O)[O-]	4	-7	-20	-13	4	.
CC(C)CCn1c(N2CCc3ccccc3C2)nc2c1c(=O)[nH]c(=O)n2C	-12	.	.	0	1	.
CCOC(=O)N1CCN(c2nc(-c3cccc(OC)c3)cc(C(F)(F)F)n2)CC1	-13	-10	-25	-3	12*	2
COC(=O)c1sccc1NC(=O)C1CCCCC1C(=O)O (stereo not given)	.	.	.	3	1	.
CC(C)NC(=O)CCCc1c[nH]c2ccccc12	-8	.	.	0	1	.
CCOC(=O)c1sc(-c2ccc(OC)cc2)cc1NC(C)=O	0	-4	-1	1	18*	1
NC(=O)c1cc(C(=O)c2ccc(Cl)cc2Cl)c[nH]1	.	.	.	-1	-1	.
COC(=O)c1cc2c(ccn2-c2ccc(F)cc2)n1Cc1ccc(OC)cc1	30	6	-32	-3	15*	4
Cc1cccc(Nc2nc(NCc3ccco3)c3ccccc3n2)c1	-21	0	-42	2	16*	1
O=S(=O)(c1ccc(F)cc1)n1ccc(-c2cccc(OCc3ccc(Cl)cc3Cl)c2)n1	-38	-6	-56	1	12*	2
COC(C(=O)Nc1cccc([N+](=O)[O-])c1)c1ccccc1 (stereo not given)	-24	.	.	0	1	.
N#Cc1nc(Cc2cccc3ccccc23)oc1NCc1ccc(F)cc1	.	-19	-23	0	15*	3
C/C(=N\NC(=O)c1ccc([N+](=O)[O-])c(C)c1)c1ccccc1Cl	45	-1	-55	0	3	.
